Where two headings read alike, the source gives them in different places.
Tests used:
[1] = biological target: phosphorylated chicken gizzard smooth muscle myosin (Gallus gallus, UniProt P10587); experiment: Steady-state actin-activated Mg2+ ATPase inhibition, smooth muscle myosin; format: biochemical
Procedure, shortened: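 Chicken gizzard smooth muscle myosin was fully phosphorylated (checked by urea gel), never frozen, and used within 2–3 weeks. It was run at 0.2 mg/mL final with 32 μM rabbit F-actin at 30 °C in MOPS pH 7.0, 50 mM NaCl, 0.1 mM EGTA, 5 mM MgCl2, 2 mM ATP, 1 mM DTT. DMSO was 2%, with dilutions from a 25 mM stock. IC50 is the half-maximal drop in steady-state ATPase.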

[2] = biological target: T1, fast rabbit skeletal myosin (Oryctolagus cuniculus, UniProt Q28641); experiment: Steady-state actin-activated Mg2+ ATPase inhibition, skeletal myosin; format: biochemical; settings: cardiac IC50 (x) / skeletal IC50 (y)
T1 sequence (Q28641 whole entry): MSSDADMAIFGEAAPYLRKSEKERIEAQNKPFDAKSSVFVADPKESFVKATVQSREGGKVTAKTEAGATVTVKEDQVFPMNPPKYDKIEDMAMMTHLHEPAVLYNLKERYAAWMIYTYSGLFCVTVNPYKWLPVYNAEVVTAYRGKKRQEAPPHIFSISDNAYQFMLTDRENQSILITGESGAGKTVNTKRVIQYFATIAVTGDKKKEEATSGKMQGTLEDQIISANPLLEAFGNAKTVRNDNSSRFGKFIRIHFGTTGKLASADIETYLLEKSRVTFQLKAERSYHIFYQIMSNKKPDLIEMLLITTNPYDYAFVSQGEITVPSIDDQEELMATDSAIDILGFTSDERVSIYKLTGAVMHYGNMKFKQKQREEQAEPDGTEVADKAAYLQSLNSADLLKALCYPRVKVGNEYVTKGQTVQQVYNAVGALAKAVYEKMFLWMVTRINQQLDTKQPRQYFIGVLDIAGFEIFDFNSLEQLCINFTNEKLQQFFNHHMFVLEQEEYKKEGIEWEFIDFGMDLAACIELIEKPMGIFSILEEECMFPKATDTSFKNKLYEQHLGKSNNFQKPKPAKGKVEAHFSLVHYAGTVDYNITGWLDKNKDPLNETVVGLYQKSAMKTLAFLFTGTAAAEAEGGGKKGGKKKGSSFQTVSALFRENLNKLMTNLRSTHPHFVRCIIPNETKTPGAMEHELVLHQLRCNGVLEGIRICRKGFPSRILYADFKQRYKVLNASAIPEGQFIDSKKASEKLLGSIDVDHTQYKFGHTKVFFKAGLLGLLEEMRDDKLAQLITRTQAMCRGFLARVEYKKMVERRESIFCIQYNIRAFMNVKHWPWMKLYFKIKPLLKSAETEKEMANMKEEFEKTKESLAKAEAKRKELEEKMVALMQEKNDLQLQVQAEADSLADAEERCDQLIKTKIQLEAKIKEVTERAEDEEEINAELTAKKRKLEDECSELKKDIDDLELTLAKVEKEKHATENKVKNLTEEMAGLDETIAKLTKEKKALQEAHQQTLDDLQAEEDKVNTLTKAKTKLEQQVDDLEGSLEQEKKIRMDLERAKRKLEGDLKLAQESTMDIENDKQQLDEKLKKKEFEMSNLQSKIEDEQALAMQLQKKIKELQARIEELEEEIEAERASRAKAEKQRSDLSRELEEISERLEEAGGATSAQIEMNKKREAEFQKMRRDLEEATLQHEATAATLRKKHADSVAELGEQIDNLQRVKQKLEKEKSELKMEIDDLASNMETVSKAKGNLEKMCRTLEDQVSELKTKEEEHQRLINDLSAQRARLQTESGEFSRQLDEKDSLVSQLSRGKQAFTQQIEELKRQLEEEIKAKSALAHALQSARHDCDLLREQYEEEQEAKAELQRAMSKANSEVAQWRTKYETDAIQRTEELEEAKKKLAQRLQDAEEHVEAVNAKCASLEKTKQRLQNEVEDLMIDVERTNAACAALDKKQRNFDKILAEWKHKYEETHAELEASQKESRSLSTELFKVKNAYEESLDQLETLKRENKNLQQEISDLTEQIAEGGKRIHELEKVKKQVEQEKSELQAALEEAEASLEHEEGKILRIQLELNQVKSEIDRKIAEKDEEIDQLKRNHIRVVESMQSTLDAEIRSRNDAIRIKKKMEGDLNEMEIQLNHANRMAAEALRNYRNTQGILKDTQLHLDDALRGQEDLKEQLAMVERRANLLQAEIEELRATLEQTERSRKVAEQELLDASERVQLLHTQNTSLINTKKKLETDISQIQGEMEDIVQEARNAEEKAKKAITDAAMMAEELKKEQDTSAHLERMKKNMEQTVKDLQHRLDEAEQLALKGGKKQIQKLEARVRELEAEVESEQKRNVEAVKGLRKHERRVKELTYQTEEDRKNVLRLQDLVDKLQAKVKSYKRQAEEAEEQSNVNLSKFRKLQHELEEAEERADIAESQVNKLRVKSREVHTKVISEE
T1 sequence (P02602 whole entry partner): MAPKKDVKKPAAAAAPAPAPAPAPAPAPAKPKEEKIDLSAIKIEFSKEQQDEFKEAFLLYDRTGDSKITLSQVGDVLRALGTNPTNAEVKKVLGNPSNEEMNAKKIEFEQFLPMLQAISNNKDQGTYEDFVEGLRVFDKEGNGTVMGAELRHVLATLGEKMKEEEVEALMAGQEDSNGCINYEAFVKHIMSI
T1 sequence (P02608 whole entry partner): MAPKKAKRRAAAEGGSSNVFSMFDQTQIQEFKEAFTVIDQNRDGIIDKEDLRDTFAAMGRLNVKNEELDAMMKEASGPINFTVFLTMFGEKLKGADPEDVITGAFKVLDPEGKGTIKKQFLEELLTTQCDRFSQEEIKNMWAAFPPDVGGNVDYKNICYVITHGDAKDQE
Procedure, shortened: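 Rabbit psoas skeletal myosin (unphosphorylated, 0.1 mg/mL final) with rabbit psoas F-actin (32 μM) at 30 °C, pH 7.0 MOPS buffer (50 mM NaCl, 0.1 mM EGTA, 5 mM MgCl2, 2 mM ATP, 1 mM DTT), 2% DMSO. IC50 taken as half-maximal reduction of steady-state rate. Selectivity is cardiac IC50 (bovine left-ventricle myosin, 0.5 mg/mL) divided by skeletal IC50.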

[3] = tested on: NM-IIB (cytokinesis in Cos-7 cells); experiment: Cytokinesis inhibition in Cos-7 cells; format: cell-based; settings: 24 h, 37 °C
Procedure, shortened: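 Cos-7 cells (4,000/well) were pre-grown 24 h, then exposed 24 h at 37 °C, 5% CO2 to test compound at 40 μM final in 1% DMSO. Controls were 1% DMSO and media (negative), plus para-aminoblebbistatin 20 μM and (−)-blebbistatin 10 μM (positive). Staining was fluorescein diacetate, Hoechst 33342 and propidium iodide for 10 min. N/C is Hoechst nuclei (excluding PI-positive) per FDA-stained cell. Triplicate wells, ≥2 experiments, ≥600 cells/well.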

[4] = ref [25], cited from earlier work
[5] = biological target: T1, fast rabbit skeletal myosin; settings: previously reported ketimines; favoured isoform; ref [25]; cited from earlier work
[6] = 99:1 (v/v) PBS/methanol, room temperature; ref [25]; cited from earlier work
BEAS-2B, MCF-7 and A549 = settings: normal human cell line BEAS-2B and cancer cell lines MCF-7 and A549; ref [41]; cited from earlier work

Chain of phosphorylated chicken gizzard smooth muscle myosin (P10587 2-1979 limits assumed): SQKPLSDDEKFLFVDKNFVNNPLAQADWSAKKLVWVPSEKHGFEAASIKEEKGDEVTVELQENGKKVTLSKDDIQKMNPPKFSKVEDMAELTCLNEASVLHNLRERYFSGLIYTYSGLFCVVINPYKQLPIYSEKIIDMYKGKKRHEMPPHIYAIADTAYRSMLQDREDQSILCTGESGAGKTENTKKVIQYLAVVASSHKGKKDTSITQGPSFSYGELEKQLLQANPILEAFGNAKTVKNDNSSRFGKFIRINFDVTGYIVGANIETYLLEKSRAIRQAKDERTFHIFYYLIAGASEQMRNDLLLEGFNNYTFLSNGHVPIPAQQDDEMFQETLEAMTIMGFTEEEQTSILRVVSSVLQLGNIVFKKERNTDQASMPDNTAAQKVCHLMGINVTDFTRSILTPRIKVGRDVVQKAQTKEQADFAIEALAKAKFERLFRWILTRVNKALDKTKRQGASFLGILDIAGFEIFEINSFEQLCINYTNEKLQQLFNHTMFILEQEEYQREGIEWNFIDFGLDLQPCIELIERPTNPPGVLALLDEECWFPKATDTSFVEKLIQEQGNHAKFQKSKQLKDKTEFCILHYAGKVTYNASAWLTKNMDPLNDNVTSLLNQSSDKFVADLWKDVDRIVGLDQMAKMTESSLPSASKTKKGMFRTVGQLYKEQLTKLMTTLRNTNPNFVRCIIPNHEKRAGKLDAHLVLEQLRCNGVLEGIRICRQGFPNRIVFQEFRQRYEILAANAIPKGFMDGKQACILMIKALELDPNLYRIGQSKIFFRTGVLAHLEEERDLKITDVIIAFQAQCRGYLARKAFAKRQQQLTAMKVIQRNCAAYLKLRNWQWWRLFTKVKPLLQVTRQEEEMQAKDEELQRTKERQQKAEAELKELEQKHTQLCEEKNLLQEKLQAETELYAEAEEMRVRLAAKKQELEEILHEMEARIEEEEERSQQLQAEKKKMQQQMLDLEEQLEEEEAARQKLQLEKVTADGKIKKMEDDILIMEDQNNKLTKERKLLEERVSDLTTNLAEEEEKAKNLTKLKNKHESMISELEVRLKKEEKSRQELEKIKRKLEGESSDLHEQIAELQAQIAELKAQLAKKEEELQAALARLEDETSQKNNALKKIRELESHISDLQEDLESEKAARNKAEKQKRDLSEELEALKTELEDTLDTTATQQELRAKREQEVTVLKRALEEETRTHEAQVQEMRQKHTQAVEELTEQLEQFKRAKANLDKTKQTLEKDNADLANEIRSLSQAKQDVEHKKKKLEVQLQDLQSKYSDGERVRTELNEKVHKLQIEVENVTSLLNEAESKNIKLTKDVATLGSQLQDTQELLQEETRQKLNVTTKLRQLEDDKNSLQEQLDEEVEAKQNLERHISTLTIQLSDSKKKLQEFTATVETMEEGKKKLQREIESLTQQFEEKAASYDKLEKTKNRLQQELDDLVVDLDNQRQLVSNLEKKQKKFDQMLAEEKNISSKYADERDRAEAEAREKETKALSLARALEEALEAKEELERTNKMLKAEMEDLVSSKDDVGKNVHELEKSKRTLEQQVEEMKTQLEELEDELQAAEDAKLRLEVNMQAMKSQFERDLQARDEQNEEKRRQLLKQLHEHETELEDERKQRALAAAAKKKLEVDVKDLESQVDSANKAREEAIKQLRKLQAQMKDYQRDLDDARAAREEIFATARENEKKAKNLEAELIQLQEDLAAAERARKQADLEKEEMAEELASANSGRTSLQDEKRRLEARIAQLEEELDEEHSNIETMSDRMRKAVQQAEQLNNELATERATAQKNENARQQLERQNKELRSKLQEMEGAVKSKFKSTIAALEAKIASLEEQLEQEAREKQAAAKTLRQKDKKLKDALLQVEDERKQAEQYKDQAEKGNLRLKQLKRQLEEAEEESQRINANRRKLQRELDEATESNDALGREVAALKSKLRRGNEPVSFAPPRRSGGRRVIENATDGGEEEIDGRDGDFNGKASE

Compound | IC50 [1] [µM] | other results
COCC/N=C(\C)c1c(O)c2ccccc2oc1=O [Analog 5a, 4-Hydroxy-3-(N-(2-methoxyethyl)ethanimidoyl)-2H-chromen-2-one] | ≥ 100 | –
COc1ccc(COCCC/N=C(\C)c2c(O)c3ccccc3oc2=O)cc1 [Analog 13b] | ≥ 100 | Selectivity x/y [2]: ≥ 2.0
CCOCCC/N=C/c1c(O)c2ccccc2oc1=O [Analog 8a, 3-(N-(3-Ethoxypropyl)methanimidoyl)-4-hydroxy-2H-chromen-2-one] | ≥ 100 | –
Cc1ccc2c(c1)C(=O)[C@]1(O)CCN(c3ccccc3)C1=N2 [Blebbistatin, blebbistatin, reference compound] | – | Inhibition of cytokinesis (nuclei to cell ratio, N/C) ([3]; positive control, 10 μM): inhibited cytokinesis
CCOCC/N=C(\C)c1c(O)c2ccccc2oc1=O [Analog 5b, 3-(N-(2-Ethoxyethyl)ethanimidoyl)-4-hydroxy-2H-chromen-2-one] | ≥ 100 | –
Cc1ccc2c(c1)C(=O)[C@]1(O)CCN(c3ccc(N)cc3)C1=N2 [para-aminoblebbistatin, reference compound] | – | Inhibition of cytokinesis (nuclei to cell ratio, N/C) ([3]; positive control, 20 μM): inhibited cytokinesis
3-(N-butylethanimidoyl)-4-hydroxy-2H-chromen-2-one [BHC, reference compound] | – | Kinetic solubility ([4]; nephelometry in PBS (pH 7.4) containing 2.5% DMSO): 607 ± 2 μm
C/C(=N\Cc1cccc(C)c1)c1c(O)c2ccccc2oc1=O [JB069] | – | Selectivity (cardiac vs. skeletal myosin inhibition) [5]: cardiac-selective
C/C(=N\Cc1ccncc1)c1c(O)c2ccccc2oc1=O [JB031] | – | half-life for hydrolysis [6]: 84 ± 12 h
CCOCCC/N=C(\C)c1c(O)c2ccccc2oc1=O [Analog 5d, 3-(N-(3-Ethoxypropyl)ethanimidoyl)-4-hydroxy-2H-chromen-2-one] | ≥ 100 | –
C/C(=N\CCCOCc1ccc2c(c1)OCO2)c1c(O)c2ccccc2oc1=O [Analog 13c] | ≥ 100 | Inhibition of cytokinesis (nuclei to cell ratio, N/C) ([3]; 40 μM): no cytokinesis inhibition
C/C(=N\Cc1ccc(C)cc1)c1c(O)c2ccccc2oc1=O [JB060] | – | Selectivity (cardiac vs. skeletal myosin inhibition) [5]: skeletal-selective
COc1cccc(C/N=C(\C)c2c(O)c3ccccc3oc2=O)c1 [Analog 6a, 4-Hydroxy-3-(N-(3-methoxybenzyl)ethanimidoyl)-2H-chromen-2-one] | ≥ 100 | –
C/C(=N\Cc1ccccc1)c1c(O)c2ccccc2oc1=O [Analog 2] | – | Kinetic solubility ([4]; pH 7.4 PBS, 2.5% DMSO): 100 µM
COCCC/N=C(\C)c1c(O)c2ccccc2oc1=O [Analog 5c, 4-Hydroxy-3-(N-(3-methoxypropyl)ethanimidoyl)-2H-chromen-2-one] | ≥ 100 | –
CCCCN(CCC/N=C(\C)c1c(O)c2ccccc2oc1=O)Cc1cccc(OC)c1 [Analog 19, 3-(N-(N’-Butyl-N’−3-methoxybenzyl-3-aminopropyl)ethanimidoyl)-4-hydroxy-2H-chromen-2-one] | ≥ 100 | –
COc1cc(/C=C/C(=O)c2c(O)c3ccccc3oc2=O)ccc1O [Analog 20, 4-Hydroxy-3-(3-(4-hydroxy-3-methoxyphenyl)-1-oxo-2-propen-1-yl)-2H-1-Benzopyran-2-one] | ≥ 100 | –
COc1ccc(C/N=C(\C)c2c(O)c3ccccc3oc2=O)cc1 [Analog 6b, 4-Hydroxy-3-(N-(4-methoxybenzyl)ethanimidoyl)-2H-chromen-2-one] | ≥ 100 | Cytotoxicity (BEAS-2B, MCF-7 and A549): low μM range; Inhibition of cytokinesis (nuclei to cell ratio, N/C) ([3]; 40 μM): did not inhibit cytokinesis

Reference: publication PMC9889102 (European journal of medicinal chemistry, 2022)
